Reference: ChEMBL document CHEMBL1158358, “Synthesis, antimicrobial and cytotoxic activities of some 5-arylidene-4-thioxo-thiazolidine-2-ones” (Eur J Med Chem, 2009)
Converted amounts (≈) assume the structure as drawn.

Tests used:
Type in all cases: functional
[1] = test system: NCI-H292; experiment: Cytotoxicity against human NCI-H292 cells at 1.25 ug/mL after 72 hrs by MTT assay; details: NCI-H292, 72 h, read-out: GI
Procedure, shortened: (§1)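 MTT antiproliferative assay. Cells were diluted to 10⁵ cells/mL in 96-well plates and preincubated for 24 h at 37 °C in humid 5% CO₂. Compounds or vincristine (reference) were then added. Formazan was dissolved and OD read at 540 nm, compared with medium-only control cells. Run in triplicate.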

[2] = test system: Enterococcus faecalis; experiment: Antimicrobial activity against Enterococcus faecalis UFPEDA 138 after 20 hrs by twofold serial dilution technique; details: UFPEDA 138, 20 h
Procedure, shortened: (§2)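 MIC was determined by twofold serial dilution. Bacteria were tested in plates at 10⁵ CFU/plate and read after 20 h. C. albicans was tested in tubes at 10³ CFU/tube and read after 48 h. All incubations were at 35 °C. Medium plus DMSO served as the negative control.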

[3] = test system: Pseudomonas aeruginosa; experiment: Antimicrobial activity against Pseudomonas aeruginosa UFPEDA 39 at 300 ug/disk after 24 hrs by disk diffusion method; details: UFPEDA 39, 24 h, read-out: IZ
Procedure, shortened: (§3)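 Preliminary screen by disk diffusion. Paper disks (6 mm) holding 300 µg of compound were placed on agar plates inoculated with a standardized microbial suspension. DMSO-only disks served as negative controls. A mean inhibition zone below 7 mm was scored as no sensitivity. Values are means, n = 3.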

[4] = test system: Staphylococcus aureus; experiment: Antimicrobial activity against Staphylococcus aureus UFPEDA 01 at 300 ug/disk after 24 hrs by disk diffusion method; details: UFPEDA 01, 24 h, read-out: IZ; procedure, shortened: as §3
[5] = test system: Candida albicans; experiment: Antimicrobial activity against Candida albicans UFPEDA 1007 after 48 hrs by twofold serial dilution technique; details: UFPEDA 1007, 48 h; procedure, shortened: as §2
[6] = test system: HEp-2; experiment: Cytotoxicity against human Hep2 cells at 1.25 ug/mL after 72 hrs by MTT assay; details: HEp-2, 72 h, read-out: GI; procedure, shortened: as §1
[7] = test system: Escherichia coli; experiment: Antimicrobial activity against Escherichia coli UFPEDA 224 at 300 ug/disk after 24 hrs by disk diffusion method; details: UFPEDA 224, 24 h, read-out: IZ; procedure, shortened: as §3
[8] = test system: Bacillus subtilis; experiment: Antimicrobial activity against Bacillus subtilis UFPEDA 16 after 20 hrs by twofold serial dilution technique; details: UFPEDA 16, 20 h; procedure, shortened: as §2
[9] = test system: Staphylococcus aureus; experiment: Antimicrobial activity against multidrug-resistant Staphylococcus aureus H.C. 21141 isolate after 20 hrs by twofold serial dilution technique; details: H.C. 21141, 20 h
Procedure, shortened: (§4)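 Twofold serial dilution MIC in agar plates against Gram-positive strains and multidrug-resistant clinical isolates. Inoculum applied was 10⁵ CFU/plate. Plates with culture medium plus DMSO served as negative control. MIC was read after incubation at 35 °C for 20 h.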

[10] = test system: HEp-2; experiment: Cytotoxicity against human Hep2 cells at 10 ug/mL after 72 hrs by MTT assay; details: HEp-2, 72 h, read-out: GI; procedure, shortened: as §1
[11] = test system: Staphylococcus aureus; experiment: Antimicrobial activity against multidrug-resistant Staphylococcus aureus H.C. 20981 isolate after 20 hrs by twofold serial dilution technique; details: H.C. 20981, 20 h; procedure, shortened: as §4
[12] = test system: Mycolicibacterium smegmatis; experiment: Antimicrobial activity against Mycobacterium smegmatis UFPEDA 71 at 300 ug/disk after 24 hrs by disk diffusion method; details: UFPEDA 71, 24 h, read-out: IZ; procedure, shortened: as §3
[13] = test system: Staphylococcus aureus; experiment: Antimicrobial activity against multidrug-resistant Staphylococcus aureus H.C. 20905 isolate after 20 hrs by twofold serial dilution technique; details: H.C. 20905, 20 h; procedure, shortened: as §4
[14] = test system: Micrococcus luteus; experiment: Antimicrobial activity against Micrococcus luteus UFPEDA 06 at 300 ug/disk after 24 hrs by disk diffusion method; details: UFPEDA 06, 24 h, read-out: IZ; procedure, shortened: as §3
[15] = test system: Enterococcus faecalis; experiment: Antimicrobial activity against multidrug-resistant Enterococcus faecalis H.C. 24962 isolate after 20 hrs by twofold serial dilution technique; details: H.C. 24962, 20 h; procedure, shortened: as §4
[16] = test system: Bacillus subtilis; experiment: Antimicrobial activity against Bacillus subtilis UFPEDA 16 at 300 ug/disk after 24 hrs by disk diffusion method; details: UFPEDA 16, 24 h, read-out: IZ; procedure, shortened: as §3
[17] = test system: Staphylococcus; experiment: Antimicrobial activity against coagulase-negative Staphylococcus H.A.M. 278 isolate after 20 hrs by twofold serial dilution technique; details: H.A.M. 278, 20 h; procedure, shortened: as §2
[18] = test system: HEp-2; experiment: Cytotoxicity against human Hep2 cells at 2.5 ug/mL after 72 hrs by MTT assay; details: HEp-2, 72 h, read-out: GI; procedure, shortened: as §1
[19] = test system: NCI-H292; experiment: Cytotoxicity against human NCI-H292 cells at 5 ug/mL after 72 hrs by MTT assay; details: NCI-H292, 72 h, read-out: GI; procedure, shortened: as §1
[20] = test system: Staphylococcus aureus; experiment: Antimicrobial activity against Staphylococcus aureus UFPEDA 01 after 20 hrs by twofold serial dilution technique; details: UFPEDA 01, 20 h; procedure, shortened: as §4
[21] = test system: Enterococcus faecalis; experiment: Antimicrobial activity against multidrug-resistant Enterococcus faecalis H.C. 21944 isolate after 20 hrs by twofold serial dilution technique; details: H.C. 21944, 20 h; procedure, shortened: as §4
[22] = test system: Staphylococcus aureus; experiment: Antimicrobial activity against multidrug-resistant Staphylococcus aureus H.C. 21036 isolate after 20 hrs by twofold serial dilution technique; details: H.C. 21036, 20 h; procedure, shortened: as §4
[23] = test system: Enterococcus faecalis; experiment: Antimicrobial activity against Enterococcus faecalis UFPEDA 138 at 300 ug/disk after 24 hrs by disk diffusion method; details: UFPEDA 138, 24 h, read-out: IZ; procedure, shortened: as §3
[24] = test system: Serratia marcescens; experiment: Antimicrobial activity against Serratia marcescens UFPEDA 398 at 300 ug/disk after 24 hrs by disk diffusion method; details: UFPEDA 398, 24 h, read-out: IZ; procedure, shortened: as §3
[25] = test system: Staphylococcus aureus; experiment: Antimicrobial activity against multidrug-resistant Staphylococcus aureus H.C. 20489 isolate after 20 hrs by twofold serial dilution technique; details: H.C. 20489, 20 h; procedure, shortened: as §4
[26] = test system: Staphylococcus aureus; experiment: Antimicrobial activity against multidrug-resistant Staphylococcus aureus H.C. 20794 isolate after 20 hrs by twofold serial dilution technique; details: H.C. 20794, 20 h; procedure, shortened: as §4
[27] = test system: NCI-H292; experiment: Cytotoxicity against human NCI-H292 cells at 10 ug/mL after 72 hrs by MTT assay; details: NCI-H292, 72 h, read-out: GI; procedure, shortened: as §1
[28] = test system: Enterococcus faecalis; experiment: Antimicrobial activity against multidrug-resistant Enterococcus faecalis H.C. 24708 isolate after 20 hrs by twofold serial dilution technique; details: H.C. 24708, 20 h; procedure, shortened: as §4
[29] = test system: Candida albicans; experiment: Antimicrobial activity against Candida albicans UFPEDA 1007 at 300 ug/disk after 48 hrs by disk diffusion method; details: UFPEDA 1007, 48 h, read-out: IZ; procedure, shortened: as §3
[30] = test system: Mycolicibacterium smegmatis; experiment: Antimicrobial activity against Mycobacterium smegmatis UFPEDA 71 after 20 hrs by twofold serial dilution technique; details: UFPEDA 71, 20 h; procedure, shortened: as §2
[31] = test system: HEp-2; experiment: Cytotoxicity against human Hep2 cells at 5 ug/mL after 72 hrs by MTT assay; details: HEp-2, 72 h, read-out: GI; procedure, shortened: as §1
[32] = test system: Micrococcus luteus; experiment: Antimicrobial activity against Micrococcus luteus UFPEDA 06 after 20 hrs by twofold serial dilution technique; details: UFPEDA 06, 20 h; procedure, shortened: as §2
[33] = test system: Staphylococcus; experiment: Antimicrobial activity against coagulase-negative Staphylococcus H.A.M. 338 isolate after 20 hrs by twofold serial dilution technique; details: H.A.M. 338, 20 h; procedure, shortened: as §2
[34] = test system: Enterococcus faecalis; experiment: Antimicrobial activity against multidrug-resistant Enterococcus faecalis H.C. 21752 isolate after 20 hrs by twofold serial dilution technique; details: H.C. 21752, 20 h; procedure, shortened: as §4
[35] = test system: NCI-H292; experiment: Cytotoxicity against human NCI-H292 cells at 2.5 ug/mL after 72 hrs by MTT assay; details: NCI-H292, 72 h, read-out: GI; procedure, shortened: as §1

O=C1NC(=S)/C(=C/c2ccccc2F)S1
inhibition of growth at 1.25 µg/mL [1]: 4.29%
MIC [2]: 32 µg/mL (≈ 134 µM)
zone of inhibition at 300 µg/disc [3]: < 7 mm
zone of inhibition at 300 µg/disc [4]: 24 mm
MIC [5]: 32 µg/mL (≈ 134 µM)
inhibition of growth at 1.25 µg/mL [6]: -8.34%
zone of inhibition at 300 µg/disc [7]: < 7 mm
MIC [8]: 32 µg/mL (≈ 134 µM)
MIC [9]: 8 µg/mL (≈ 33.4 µM)
inhibition of growth at 10 µg/mL [10]: 11.2%
MIC [11]: 4 µg/mL (≈ 16.7 µM)
zone of inhibition at 300 µg/disc [12]: 20 mm
MIC [13]: 8 µg/mL (≈ 33.4 µM)
zone of inhibition at 300 µg/disc [14]: 25 mm
MIC [15]: 32 µg/mL (≈ 134 µM)
zone of inhibition at 300 µg/disc [16]: 23 mm
MIC [17]: 32 µg/mL (≈ 134 µM)
inhibition of growth at 2.5 µg/mL [18]: 1.66%
inhibition of growth at 5 µg/mL [19]: 25.2%
MIC [20]: 8 µg/mL (≈ 33.4 µM)
MIC [21]: 32 µg/mL (≈ 134 µM)
MIC [22]: 2 µg/mL (≈ 8.36 µM)
zone of inhibition at 300 µg/disc [23]: 20 mm
zone of inhibition at 300 µg/disc [24]: < 7 mm
MIC [25]: 4 µg/mL (≈ 16.7 µM)
MIC [26]: 8 µg/mL (≈ 33.4 µM)
inhibition of growth at 10 µg/mL [27]: 40.4%
MIC [28]: 32 µg/mL (≈ 134 µM)
zone of inhibition at 300 µg/disc [29]: 16 mm
MIC [30]: 32 µg/mL (≈ 134 µM)
inhibition of growth at 5 µg/mL [31]: 8.86%
MIC [32]: 32 µg/mL (≈ 134 µM)
MIC [33]: 16 µg/mL (≈ 66.9 µM)
MIC [34]: 32 µg/mL (≈ 134 µM)
inhibition of growth at 2.5 µg/mL [35]: 7.78%

CC1=C(C(=O)O)N2C(=O)[C@@H](NC(=O)[C@H](N)c3ccccc3)[C@H]2SC1 [CEPHALEXIN ANHYDROUS]
MIC [2]: 64 µg/mL (≈ 184 µM)
MIC [8]: ≤ 1 µg/mL
MIC [9]: 2 µg/mL (≈ 5.76 µM)
MIC [11]: 8 µg/mL (≈ 23 µM)
MIC [13]: > 128 µg/mL
MIC [15]: 64 µg/mL (≈ 184 µM)
MIC [17]: 128 µg/mL (≈ 368 µM)
MIC [20]: ≤ 1 µg/mL
MIC [21]: 64 µg/mL (≈ 184 µM)
MIC [22]: > 128 µg/mL
MIC [25]: 2 µg/mL (≈ 5.76 µM)
MIC [26]: 4 µg/mL (≈ 11.5 µM)
MIC [28]: 64 µg/mL (≈ 184 µM)
MIC [30]: > 128 µg/mL
MIC [32]: ≤ 1 µg/mL
MIC [33]: 128 µg/mL (≈ 368 µM)
MIC [34]: 64 µg/mL (≈ 184 µM)

O=C1CSC(=O)N1 [THIAZOLIDINEDIONE]
zone of inhibition at 300 µg/disc [3]: < 7 mm
zone of inhibition at 300 µg/disc [4]: < 7 mm
zone of inhibition at 300 µg/disc [7]: < 7 mm
zone of inhibition at 300 µg/disc [12]: < 7 mm
zone of inhibition at 300 µg/disc [14]: < 7 mm
zone of inhibition at 300 µg/disc [16]: < 7 mm
zone of inhibition at 300 µg/disc [23]: < 7 mm
zone of inhibition at 300 µg/disc [24]: < 7 mm
zone of inhibition at 300 µg/disc [29]: < 7 mm
